The list is not random: actives were taken first. Their share in the collection is about 2.3%.
TRPC4 potent – TRPC4 (mouse) allosteric potentiation; Q9QUQ5; HEK293 TRPC4beta/mu-opioid, DAMGO EC20, Fluo-4 Ca2+ flux; active compounds read high; B-score at 10 µM; hit rate 0.42% among 310,000; AID 2227;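 active = B-score of calcium response area above 5 SD of library B-scores, with initial fluorescence ratio within 5 SD of library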;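 note: B-score of integrated fluorescence ratio over time as area under calcium response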
Target sequence (Q9QUQ5 whole entry, looked up): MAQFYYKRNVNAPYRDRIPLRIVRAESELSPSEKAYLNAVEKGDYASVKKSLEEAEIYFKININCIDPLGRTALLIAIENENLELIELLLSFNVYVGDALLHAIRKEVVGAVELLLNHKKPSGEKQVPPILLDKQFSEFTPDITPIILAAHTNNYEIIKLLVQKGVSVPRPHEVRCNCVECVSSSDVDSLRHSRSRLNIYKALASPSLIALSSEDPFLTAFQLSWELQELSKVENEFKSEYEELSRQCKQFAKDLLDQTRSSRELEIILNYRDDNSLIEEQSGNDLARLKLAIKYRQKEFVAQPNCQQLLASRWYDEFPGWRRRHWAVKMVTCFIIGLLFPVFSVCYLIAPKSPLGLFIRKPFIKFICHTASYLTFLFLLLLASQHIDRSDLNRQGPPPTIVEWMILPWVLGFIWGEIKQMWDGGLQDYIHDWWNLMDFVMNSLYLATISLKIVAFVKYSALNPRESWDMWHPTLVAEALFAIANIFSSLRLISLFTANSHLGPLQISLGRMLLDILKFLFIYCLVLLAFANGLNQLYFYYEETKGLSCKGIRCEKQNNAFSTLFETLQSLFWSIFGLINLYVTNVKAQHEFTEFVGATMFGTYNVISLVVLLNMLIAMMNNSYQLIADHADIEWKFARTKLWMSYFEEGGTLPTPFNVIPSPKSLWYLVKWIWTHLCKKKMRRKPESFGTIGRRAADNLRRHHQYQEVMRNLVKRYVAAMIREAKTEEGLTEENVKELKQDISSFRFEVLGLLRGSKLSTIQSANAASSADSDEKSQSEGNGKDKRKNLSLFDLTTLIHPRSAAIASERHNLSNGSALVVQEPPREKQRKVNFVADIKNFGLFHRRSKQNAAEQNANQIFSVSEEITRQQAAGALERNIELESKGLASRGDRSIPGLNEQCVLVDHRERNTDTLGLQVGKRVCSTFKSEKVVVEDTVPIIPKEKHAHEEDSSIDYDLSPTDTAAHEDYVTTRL
TRPC6 act – mouse TRPC6 channel activation | hit rate 0.13% among 310,000 | Q61143 | HEK293-TRPC6 membrane potential dye fluorescence; active compounds read high | B-score at 10 µM;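 active = B-score of the integrated fluorescence ratio above library mean plus 3 SD, and starting fluorescence ratio within library mean plus 5 SD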;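 note: higher score means more depolarization so channel activation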
TRPC4 inh – inhibitors of mouse TRPC4 channel; Q9QUQ5; HEK293 TRPC4beta/mu-opioid, DAMGO-evoked Fluo4 calcium flux; active compounds read low; B-score at 10 µM; hit rate 0.39% among 300,000;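 active = B-score over 3 SD under the library average, no early fluorescence shift, positive overall ratio signal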
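Signal: kinetic Fluo4 fluorescence imaging of calcium influx. Material: stable TRPC4beta/mu-opioid receptor HEK293 cells. Probe or stimulus: DAMGO in two steps, submaximal then maximal.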
TRPC6 inh – blocks the mouse TRPC6 cation channel; Q61143; B-score at 10 µM; hit rate 1.1% among 310,000; HEK293-TRPC6, membrane potential dye, ACh-evoked depolarization; active compounds read low;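 active = B-score under library mean minus 3 SD, initial fluorescence not abnormally high, positive integrated signal ratio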;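 note: B-score derived from integrated fluorescence ratio over the kinetic read; more negative B-score means stronger inhibition of depolarization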
TRPC4 act – TRPC4 (mouse) channel activation; hit rate 0.49% among 310,000; AID 2237; HEK293 TRPC4beta/mu-opioid, Fluo4 calcium fluorescence; active compounds read high; Q9QUQ5; B-score at 10 µM;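 active = B-score above 5 SD of library B-scores, and initial fluorescence ratio not above library mean plus 5 SD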;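 note: positive B-score marks a calcium rise read as TRPC4 activation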
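Assay system: HEK293 stable line with TRPC4beta plus mu-opioid receptor. Times: dye 45 min RT, read 110 s. Measured by: kinetic Fluo4 calcium fluorescence. Measure: B score of integrated ratio. Controls: assay buffer as low control, maximal DAMGO as high control.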
TRPC4 sel inh 2 – second selectivity test of TRPC6 inhibitors: effect on mouse TRPC4 | AID 2776 | hit rate 42% among 920 | HEK293 TRPC4/MOR, membrane potential dye fluorescence; channel activated by saturating DAMGO dose | shares compounds with TRPC6 inh | inhibition, % at 10 µM;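 active = compounds whose fluorescence signal differed from control wells by over 3 SD, either direction, in both duplicate plates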
TRPC4 spec – tests whether TRPC6 inhibitors also affect mouse TRPC4 | HEK293 TRPC4/mu-opioid, membrane potential fluorescence | activity change, negative = inhibition, % at 10 µM | shares compounds with TRPC6 inh | hit rate 61% among 920;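 active = rise or fall in signal beyond 3 SD of buffer-only wells in both replicate plates, either sign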;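 note: integrated kinetic ratio of fluorescence range over baseline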
HEK293 MPD ctr 2-1 – second counter-screen for TRPC6 inhibitors: parental HEK293 cells | shares compounds with TRPC6 inh | parental HEK293 membrane potential dye fluorescence; maximal acetylcholine challenge after compound addition | signal change vs control, % at 10 µM | hit rate 31% among 920 | AID 2779;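 active = membrane potential signal moving either way by over 3 SD of the maximum-effect control, in both duplicate plates, meaning non-specific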
HEK293 MPD ctr-1 – parental HEK293 nonspecific activity of TRPC6 inhibitors. parental HEK293 membrane potential dye fluorescence. shares compounds with TRPC6 inh. AID 2780. hit rate 60% among 920. membrane potential signal change, % at 10 µM;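 active = membrane potential signal shifting up or down by more than 3 SD of buffer-only wells, on both duplicate plates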
HEK293 MPD ctr-2 – checks TRPC6 modulator effects in parental HEK293 cells. hit rate 51% among 2,400. AID 488924. shares compounds with TRPC6 inh. membrane potential dye fluorescence. membrane potential signal change, % at 10 µM;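 active = membrane potential signal moves up or down beyond 5 SD from buffer-only wells, on both duplicate plates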
HEK293 MPD ctr 2-2 – second check of TRPC6 modulator effects in parental HEK293 cells | shares compounds with TRPC6 inh | membrane potential dye fluorescence; after compound, maximal acetylcholine stimulation | inhibition, % at 10 µM | hit rate 14% among 2,400;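 active = membrane potential signal drops by more than 5 SD from the mean control signal, in both duplicate plates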;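 note: plate controls were acetylcholine ECmax control wells for no effect and buffer only wells for full effect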
TRPC4 ctr mod – mouse TRPC4 off-target activity of TRPC6 modulators. hit rate 69% among 2,400. HEK293 TRPC4/mu-opioid, membrane potential fluorescence. shares compounds with TRPC6 inh. percent change from control (negative = decrease, positive = increase), % at 10 µM;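 active = membrane potential signal moved up or down beyond 5 SD of buffer control wells, in both duplicate plates, actives on both sides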;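 note: plate controls were assay buffer wells for no effect and DAMGO maximal-effect wells for full effect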
TRPC4/MOR inh 2 – mouse TRPC4 off-target activity of TRPC6 modulators, second screen; shares compounds with TRPC6 inh; HEK293 TRPC4/mu-opioid, membrane potential dye fluorescence; stimulated with maximal-effect DAMGO; inhibition, % at 10 µM; hit rate 55% among 2,400; AID 488928;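 active = drop in membrane potential signal beyond 5 SD of the control wells in both duplicate plates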;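 note: TRPC4 counter screen for TRPC6 hits run under conditions tuned for TRPC6 not TRPC4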
TRPC6 block conf – mouse TRPC6 inhibitor confirmation | shares compounds with TRPC6 inh | HEK293-TRPC6, membrane potential dye, ACh-evoked depolarization | inhibition, % at 10 µM | hit rate 43% among 3,300;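 active = fluorescence ratio falls more than 5 SD below the full-stimulation control mean, in both duplicate runs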;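 note: integrated fluorescence ratio of peak minus minimum over baseline after agonist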
TRPC6 act conf – confirmation of mouse TRPC6 activators. shares compounds with TRPC6 inh. HEK293-TRPC6 membrane potential dye fluorescence, FDSS. activation, % at 10 µM. hit rate 11% among 2,800. AID 488961;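 active = ratio signal rise beyond 5 SD above unstimulated control wells' mean, seen in both duplicate runs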;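 note: plate controls were buffer EC0 wells for no effect and acetylcholine ECmax response for full effect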
The depositor's hits bear a star; i = inactive; x = no result given.

SMILES | TRPC4 potent | TRPC6 act | TRPC4 inh | TRPC6 inh | TRPC4 act | HEK293 MPD ctr-2 | HEK293 MPD ctr 2-2 | TRPC4 ctr mod | TRPC4/MOR inh 2 | TRPC6 block conf | TRPC6 act conf | others
O=C(CN1CCN(Cc2ccccc2)CC1)Nc1cccc(S(=O)(=O)N2CCCCCC2)c1 | i | i | i | i | i | x | x | x | x | x | x
CCOC(=O)C1(CC2CC2)CCN(Cc2cn[nH]c2-c2cccc(F)c2)CC1 | i | i | i | i | i | x | x | x | x | x | x
CCOC(=O)c1c(N)c2cc([N+](=O)[O-])ccc2n1C | i | i | i | i | i | x | x | x | x | x | x
Cc1cccc(C(=O)NCC(=O)Nc2ccncc2)c1 | i | i | i | i | i | x | x | x | x | x | x
COc1ccc(/C=N/Nc2nc3ccccc3[nH]2)cc1OC | i | i | i | -5.2* | i | -101%* | i | -18%* | 50%* | 59%* | i
Cc1nn(C)cc1S(=O)(=O)NC1CCCC1 | i | i | i | i | i | x | x | x | x | x | x
COc1ccccc1Cn1c(=S)[nH]c2cc(C(=O)NCC(OC)OC)ccc2c1=O | i | i | i | i | i | x | x | x | x | x | x
COC(=O)c1ccc(N2CCN(C)CC2)c(NC(=O)c2sc3ccccc3c2Cl)c1 | i | i | i | -6.7* | 71* | -196%* | i | -46%* | 74%* | i | i
CCc1ccc(OCC2NCCc3cc(OC)c(OC)cc32)cc1 (stereo not given) | i | i | i | -5.8* | i | i | i | i | 46%* | i | i
CN(C)CCCN(C(=O)COc1ccc(Cl)cc1)c1nc2cc3c(cc2s1)OCO3 | i | i | i | i | i | x | x | x | x | x | x
Cc1ccc(OCCCCNC2CCCC(C)C2C)c(C)c1 (stereo not given) | i | 13* | i | -5.7* | i | 348%* | i | 102%* | 51%* | i | 119%*
CN(CC(=O)NC1CCN(Cc2ccccc2)CC1)S(=O)(=O)c1ccc2c(c1)c(=O)n(C)c(=O)n2C | i | i | i | -6* | i | i | i | -11%* | i | i | i
CCOC(=O)c1oc2ccccc2c1NC(=O)CN1CCN(C)CC1 | i | i | i | i | i | x | x | x | x | x | x
COc1ccc(-n2cc(CNC3CCC(O)CC3)c(-c3cccc(F)c3)n2)cc1 (stereo not given) | i | i | i | -8.3* | i | x | x | x | x | i | i | TRPC4 sel inh 2=i;TRPC4 spec=i;HEK293 MPD ctr 2-1=i;HEK293 MPD ctr-1=i
CCCC(O)(CCN1CCOCC1)c1ccc(Cl)cc1 (stereo not given) | i | i | i | i | i | x | x | x | x | x | x
CC1C/C(=N/NC(=O)c2ccc(CSc3nc4ccccc4[nH]3)cc2)CC(C)(C)C1 (stereo not given) | i | i | i | i | i | x | x | x | x | x | x
Cc1cc(C)cc(N(C(=O)Cc2cccs2)C(C(=O)NC2CCCCC2)c2ccccn2)c1 (stereo not given) | i | i | i | i | i | x | x | x | x | x | x
Brc1ccc(-c2nc3ncccn3c2NC2CCCCC2)o1 | i | i | i | -5* | i | 116%* | i | 22%* | 36%* | i | i
c1cc2c3c(cccc3c1)C(N1CCCCC1)=N2 | i | i | i | -11* | i | -195%* | 78%* | -52%* | 93%* | 76%* | i
CC/C(=N/OC(=O)c1cccc(C)c1)C(=O)c1cccs1 | i | i | i | i | i | x | x | x | x | x | x
Cc1ccc(C(=O)c2cc([N+](=O)[O-])ccc2N2CCOCC2)c(C)c1 | i | i | i | -5.4* | i | i | i | i | i | i | i
O=C(c1cccc(S(=O)(=O)N2CCN(c3ccccc3)CC2)c1)N1CCCCCCC1 | i | i | i | i | i | x | x | x | x | x | x
CCc1ccc2cccc3c2c1N=CN3C | i | i | i | i | i | x | x | x | x | x | x
Cc1ccc(CN(C)C(=O)c2ccccc2Sc2ccccc2C#N)cc1 | i | i | i | -5.1* | i | 104%* | i | 22%* | i | 62%* | x
Cc1ccc(CNc2ncc(-c3ccc4c(c3)OCO4)n2C)cc1 | i | i | i | i | i | x | x | x | x | x | x
O=[N+]([O-])c1cc(-c2ccc(/C=N\n3cnnc3)o2)cc([N+](=O)[O-])c1 | i | i | i | -6.2* | i | -234%* | 63%* | -34%* | 42%* | i | i
Cc1nnc2sc(-c3cccc(NC(=O)c4cccnc4)c3)nn12 | i | i | i | -6.5* | i | -148%* | i | -28%* | i | i | i
O=C(CC(c1ccccc1)c1cc(Cl)ccc1O)N1CCCC1 (stereo not given) | i | i | i | i | i | x | x | x | x | x | x

High-throughput results (PubChem BioAssay)
